These results are taken from publication PMC8559613 (Journal of biomolecular screening, 2016).

Data set [1] has as its system KLE cells. It counts as cell-based.
The test system of data set [2] is CYP1B1. Nature of the data set: EROD activity assay in KLE cells. The class given is cell-based. The following applies: human, probe 7-ER (0.8 μM).
Data set [3] in a line: Resazurin cytotoxicity assay in CYP1B1-transfected HEK293T cells. It counts as cell-based. The following applies: human, HEK293T cells transfected with CYP1B1. On the technique in general: Alamar Blue is a resazurin reagent that responds to reducing activity.
The nature of data set [4]: Resazurin cytotoxicity assay in wild-type HEK293T cells. The following applies: human. It counts as cell-based. The method in brief: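 Untransfected HEK293T cells in DMEM with 10% FBS, seeded at 5,000 cells/well and held 24 h. Prodrug given at 0–100 μM with medium changed daily for 69 h. Resazurin (0.01% w/v) added for a further 3 h (72 h total). Fluorescence read at ex 565/em 595 nm. IC50 from variable-slope dose-response fit. Controls: 0.1% DMSO vehicle and 2% Triton X-100.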

A short description of data set [5]: Resazurin cytotoxicity assay in HepaRG cells. The class given is cell-based. The following applies: human. A digest of the protocol:
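HepaRG cells grown 2 weeks in Growth medium, then 2 weeks in Differentiation medium, then seeded at 5,000 cells/well. Prodrug given at 0–100 μM with medium changed daily for 69 h. Resazurin (0.01% w/v) added for a further 3 h (72 h total). Fluorescence read at ex 565/em 595 nm. IC50 from variable-slope dose-response fit. Controls: 0.1% DMSO vehicle and 2% Triton X-100.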

In data set [6] the test system is KLE cells. Nature of the data set: Cell cycle analysis. The note with it: 72 h; for % of cells in >4N / % of cells in G0/G1 / % of cells in G2/M / % of cells in S / % of cells in Sub-G1: mean ± SD; for cell cycle effects in CYP1B1-inhibited KLE cells / cell cycle effect in KLE cells compared to untreated cells: 10 and 100 μM. The class given is cell-based, human. A digest of the protocol:
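KLE cells, day 7 post-seeding, exposed to 10 or 100 μM prodrug with or without 10 μM α-NF for 72 h; untreated cells received no prodrug. Cells harvested, fixed in 70% (v/v) ethanol at −20°C overnight, then stained with PI/RNase buffer for 30 min at room temperature. DNA content read by flow cytometry. Run in triplicate or quadruplicate.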

The subject of data set [7] is KLE cells. Nature of the data set: Annexin V-FITC/PI apoptosis assay in KLE cells. The class given is cell-based, human. The following applies: for pro-apoptotic effect (early apoptotic cell population relative to untreated cells): 50 μM, without α-NF, 24, 48 and 72 h; for concentration dependence of pro-apoptotic effect: 10, 50 and 100 μM, without α-NF, 72 h. The method in brief:
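KLE cells grown in DMEM/F-12 (1:1) with 10% FBS were seeded in 6-well plates and used on day 7 post-seeding. Prodrug was given without α-NF at 50 μM for 24, 48 or 72 h, or at 10, 50 or 100 μM for 72 h. Controls received no prodrug. Cells were double-stained with Annexin V-FITC/PI and run on flow cytometry. % early apoptotic cells was compared with untreated controls by one-way ANOVA with Dunnett post test. Triplicate or quadruplicate.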

The conditions of data set [8]: after the 14th daily oral administration of 6 mg/kg, vervet monkeys; cited from earlier work.
Where [9] appears, read: 100 μM prodrug, with 10 μM α-NF.

The term inhibition denotes the change of the read-out against control, counted positive when it falls. Low readings indicate a response near the control, high ones a response far below the control. Broadly, the IC50 is the midpoint of a concentration-inhibition curve. Low readings indicate greater potency, high ones weaker potency.

As for `O=c1cc(-c2ccccc2)oc2c1ccc1ccccc12` [α-NF, α-naphthoflavone], the “cytotoxic effect on KLE cells” value in data set [1] (α-NF up to 15 μM) was “did not show any cytotoxic effect”. Also, in data set [2], the inhibition at 24 h, 1 μM was found to be 81%.

`CONC(=N)c1ccc(-c2ccc(-c3ccc(C(=N)NOC)cn3)o2)cc1` [DB844, N-methoxy-6-{5-[4-(N-methoxyamidino)phenyl]-furan-2-yl}-nicotinamidine]: the midpoint of inhibition in data set [3], the IC50 at 72 h, lay at 38.8 ± 0.9 µM. This molecule showed an IC50 at 72 h in data set [4] of 37.9 ± 0.9 µM. The same molecule registered an IC50 at 72 h in data set [5] of 76.3 ± 1.6 µM. In data set [6] (10 μM prodrug, with 10 μM α-NF), the “% of cells in >4N” value is listed as 4.9 ± 0.9%, the “% of cells in G0/G1” value is given as 41.1 ± 1.5%, the “% of cells in G2/M” value turned out to be 40.7 ± 2.9% and the “% of cells in S” value is on record as 7.9 ± 1.5%. For the same molecule, the “% of cells in Sub-G1” value in data set [6] (10 μM prodrug, with 10 μM α-NF) is 4.1 ± 1.1%. Besides, in data set [6] (10 μM prodrug, without α-NF), the “% of cells in >4N” value is recorded as 6.3 ± 1.9%, the “% of cells in G0/G1” value is recorded as 38.7 ± 2.1%, the “% of cells in G2/M” value was 47.3 ± 0.5% and the “% of cells in S” value came out at 8.0 ± 1.4 %. For the same molecule, the “% of cells in Sub-G1” value in data set [6] (10 μM prodrug, without α-NF) is listed as 4.6 ± 0.8%. Also, in data set [6] (setting [9]), the “% of cells in >4N” value was 3.4 ± 0.6%, the “% of cells in G0/G1” value is 43.3 ± 0.4%, the “% of cells in G2/M” value was 41.8 ± 1.1% and the “% of cells in S” value is 5.6 ± 0.7%. For the same molecule, in data set [6] (setting [9]), the “% of cells in Sub-G1” value is 4.3 ± 0.9%. For the same molecule, in data set [6] (100 μM prodrug, without α-NF), the “% of cells in >4N” value is recorded as 3.7 ± 0.9%, the “% of cells in G0/G1” value worked out at 43.9 ± 1.2 %, the “% of cells in G2/M” value was found to be 40.6 ± 1.3% and the “% of cells in S” value is reported as 6.6 ± 1.1 %. For the same molecule, in data set [6] (100 μM prodrug, without α-NF), the “% of cells in Sub-G1” value was 5.3 ± 1.5%. The “cell cycle effects in CYP1B1-inhibited KLE cells” value in data set [6] (with 10 μM α-NF) is recorded as “absent”. Besides, the “cell cycle effect in KLE cells compared to untreated cells” value in data set [6] (without α-NF) is listed as “concentration-dependent G0/G1 cell cycle arrest”. In data set [7], the “pro-apoptotic effect (early apoptotic cell population relative to untreated cells)” value is given as “significant increase in the early apoptotic cell population” and the “concentration dependence of pro-apoptotic effect” value is “concentration-dependent pro-apoptotic effects”. In addition, the “average maximal plasma concentration” value in data set [8] is 0.43 µM.

With `CON=C(N)c1ccc(-c2ccc(-c3ccc(C(N)=NOC)cc3)o2)cc1` [DB289, 2,5-bis[4-amidinophenyl]furan-bis-O-methylamidoxime], the “viability of KLE cells” value in data set [1] (50 μM prodrug, KLE cells without α-NF, normalized to vehicle control) is recorded as 21%. Besides, in data set [6] (10 μM prodrug, with 10 μM α-NF), the “% of cells in >4N” value is 5.3 ± 1.0%, the “% of cells in G0/G1” value came out at 39.5 ± 0.6%, the “% of cells in G2/M” value was found to be 39.3 ± 2.9% and the “% of cells in S” value is listed as 9.8 ± 1.4%. For the same molecule, the “% of cells in Sub-G1” value in data set [6] (10 μM prodrug, with 10 μM α-NF) is 5.4 ± 0.0%. Further, in data set [6] (10 μM prodrug, without α-NF), the “% of cells in >4N” value was determined as 1.7 ± 0.6%, the “% of cells in G0/G1” value is 40.0 ± 1.7%, the “% of cells in G2/M” value is given as 45.0 ± 5.2% and the “% of cells in S” value is recorded as 5.3 ± 1.1 %. Further, the “% of cells in Sub-G1” value in data set [6] (10 μM prodrug, without α-NF) is on record as 5.1 ± 1.4%. In data set [6] (setting [9]), the “% of cells in >4N” value came out at 3.6 ± 0.4%, the “% of cells in G0/G1” value is 43.2 ± 3.4%, the “% of cells in G2/M” value came out at 42.4 ± 2.6% and the “% of cells in S” value is given as 6.1 ± 1.1%. Also, in data set [6] (setting [9]), the “% of cells in Sub-G1” value came to 4.7 ± 1.0%. For the same molecule, in data set [6] (100 μM prodrug, without α-NF), the “% of cells in >4N” value stood at 4.5 ± 1.3%, the “% of cells in G0/G1” value is on record as 43.2 ± 0.8 %, the “% of cells in G2/M” value turned out to be 39.5 ± 0.2% and the “% of cells in S” value is on record as 8.3 ± 1.0 %. For the same molecule, the “% of cells in Sub-G1” value in data set [6] (100 μM prodrug, without α-NF) was determined as 4.5 ± 0.7%. In addition, in data set [6] (with 10 μM α-NF), the “cell cycle effects in CYP1B1-inhibited KLE cells” value was “absent”. The “cell cycle effect in KLE cells compared to untreated cells” value in data set [6] (without α-NF) is recorded as “concentration-dependent G0/G1 cell cycle arrest”. Also, in data set [7], the “pro-apoptotic effect (early apoptotic cell population relative to untreated cells)” value is on record as “significant increase in the early apoptotic cell population” and the “concentration dependence of pro-apoptotic effect” value is recorded as “concentration-dependent pro-apoptotic effects”.
